Laboratory results published in ChEMBL document CHEMBL4725355, “Design, Synthesis, and Preclinical Evaluation of 3-Methyl-6-(5-thiophenyl)-1,3-dihydro-imidazo[4,5-b]pyridin-2-ones as Selective GluN2B Negative Allosteric Modulators for the Treatment of Mood Disorders” (J Med Chem, 2020).
pIC50: −log10 of the molar value. In brackets after ≈: the same amount, converted by molar mass.

Key:
[1] = Negative allosteric modulation of human GluN1a/GluN2B receptor expressed in CHO cells assessed as inhibition of glutamate and glycine-induced calcium flux preincubated for 5 mins followed by glutamate and glycine addition and measured after 5 mins by calcium 5 dye based FLIPR assay; format: cell-based
Procedure, shortened: (§1)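 Tet-On CHO T-Rex cells expressing hGluN1a with GluN2A, 2B, 2C or 2D, plated at 20,000 cells/well and induced 24 h before the assay in the presence of ketamine. Cells loaded 1 h at room temperature with Calcium 5 dye, pH 7.4 HEPES buffer. Compound added 5 min, then glutamate (~EC80) plus 10 µM glycine for 5 min; FLIPR fluorescence normalized to control wells. Three independent runs in duplicate (two for some).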

[2] = Negative allosteric modulation of human GluN1a/GluN2C receptor expressed in CHO cells assessed as inhibition of glutamate and glycine-induced calcium flux preincubated for 5 mins followed by glutamate and glycine addition and measured after 5 mins by calcium 5 dye based FLIPR assay; format: cell-based; procedure, shortened: as §1
[3] = Volume of distribution at steady state in Sprague-Dawley rat at 0.5 mg/kg, iv or 2.5 mg/kg, po using 1:1 PEG-400/water formulation by LC-MS/MS analysis; format: ADME, organism-based; conditions: in vivo
Procedure, shortened: (§2)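 Rat PK at 0.5 mg/kg i.v. and 2.5 mg/kg p.o., vehicle 1:1 PEG400/water. n=3, values given as mean ± SD.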

[4] = Tmax in Sprague-Dawley rat at 0.5 mg/kg, iv or 2.5 mg/kg, po using 1:1 PEG-400/water formulation by LC-MS/MS analysis; format: ADME, organism-based; conditions: in vivo; procedure, shortened: as §2
[5] = Cmax in Sprague-Dawley rat brain at 3 mg/kg, po after 2 hrs by LC-MS/MS analysis; format: ADME, organism-based; design: route oral, dose 3 mg/kg, time 2 hrs
Procedure, shortened: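 Oral dose of 3 mg/kg in 20% HP-β-CD to rats. Brain concentration was measured alongside ex vivo GluN2B occupancy over a 6 h time course (0.5, 2 and 6 h), n=2.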

[6] = Drug level in Sprague-Dawley rat brain cerebellum at 0.03 mg/kg, iv after 5 min by LC-MS/MS analysis; format: ADME, organism-based; conditions: read-out: Drug uptake
Procedure, shortened: (§3)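 Single i.v. dose of 0.03 mg/kg in 50% (w/v) PEG/water, pH 7.4; rats n=3 per group, killed at 5, 10, 30, 60 and 120 min. Cerebellum, cortex, striatum and hippocampus dissected, weighed and homogenized; drug quantified by LC-MS/MS and normalized to tissue weight. P<0.05 taken as significant versus cerebellum.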

[7] = Drug level in Sprague-Dawley rat brain cerebellum at 0.03 mg/kg, iv after 30 min by LC-MS/MS analysis; format: ADME, organism-based; conditions: read-out: Drug uptake; procedure, shortened: as §3
[8] = Drug level in Sprague-Dawley rat brain cerebellum at 0.03 mg/kg, iv after 60 min by LC-MS/MS analysis; format: ADME, organism-based; conditions: read-out: Drug uptake; procedure, shortened: as §3
[9] = Intrinsic clearance in rat liver microsomes at 1 uM after 5 to 60 mins in presence of NADPH by LC-MS/MS analysis; format: ADME, Microsome; conditions: time 5-60 min, read-out: CLH
Cytochrome P450 2C8 = biological target: T1, Cytochrome P450 2C8 (Homo sapiens, UniProt P10632); test: Inhibition of CYP2C8 in human liver microsomes using amodiaquine as substrate measured after 15 mins by LC-MS/MS analysis; format: ADME
T1 sequence (P10632 whole entry): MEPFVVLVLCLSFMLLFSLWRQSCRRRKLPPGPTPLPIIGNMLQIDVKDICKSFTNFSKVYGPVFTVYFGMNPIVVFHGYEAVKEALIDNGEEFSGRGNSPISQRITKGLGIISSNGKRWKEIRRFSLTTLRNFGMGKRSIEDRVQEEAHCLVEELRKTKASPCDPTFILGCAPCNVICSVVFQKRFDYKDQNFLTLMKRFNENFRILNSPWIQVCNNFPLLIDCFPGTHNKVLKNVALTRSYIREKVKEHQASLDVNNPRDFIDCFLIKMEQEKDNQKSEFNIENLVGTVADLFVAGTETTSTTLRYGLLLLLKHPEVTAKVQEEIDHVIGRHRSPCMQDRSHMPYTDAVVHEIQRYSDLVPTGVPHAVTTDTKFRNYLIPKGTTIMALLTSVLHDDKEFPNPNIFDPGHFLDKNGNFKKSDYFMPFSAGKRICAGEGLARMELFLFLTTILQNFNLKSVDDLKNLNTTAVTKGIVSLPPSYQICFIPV
Procedure, shortened: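 Human liver microsomes incubated with isoform-specific probe substrates and the test compound at concentrations up to 20 µM. IC50 derived from inhibition of metabolite formation; mean of two independent experiments, with known specific inhibitors as positive controls.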

Cytochrome P450 3A4 = Cytochrome P450 3A4 (Homo sapiens, UniProt P08684); test: Time-dependent inhibition of CYP3A4 in human liver microsomes at 10 uM using testosterone as substrate by LC-MS/MS analysis; format: ADME
Procedure, shortened: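 CYP3A4 time-dependent inhibition in human liver microsomes. The compound (0.4 to 10 μM) was tested with and without 30 min preincubation. IC50 was taken from percent activity remaining versus vehicle, averaged over two independent experiments. A >2-fold IC50 shift after preincubation was the threshold for time-dependent inhibition.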

[10] = Tmax in Sprague-Dawley rat at 2.5 mg/kg, po by LC-MS/MS analysis; format: ADME, organism-based; conditions: in vivo
[11] = Oral bioavailability in monkey at 0.5 mg/kg by LC-MS/MS analysis; format: ADME, organism-based, Macaca mulatta; conditions: rhesus monkey, in vivo
[12] = Tmax in Sprague-Dawley rat at 250 mg/kg, po administered via gavage after 24 hrs using HPMC formulation by LC-MS/MS analysis; format: ADME, organism-based; conditions: in vivo
Procedure, shortened: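 Single oral gavage of a 5% HPMC suspension at 125, 250, 500 or 1000 mg/kg to male Sprague Dawley rats, 3 per group. Plasma was sampled at 6 time points from 0.5 to 24 h.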

[13] = AUC (0 to 24 hrs) in Sprague-Dawley rat at 500 mg/kg, po administered via gavage after 24 hrs using HPMC formulation by LC-MS/MS analysis; format: ADME, organism-based; design: route oral, dose 500 mg/kg, time <=24; conditions: in vivo
Procedure, shortened: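 Single oral gavage dose to male Sprague Dawley rats, 3 per dose level. Vehicles were a standard suspension in 5% HPMC (125, 250, 500 or 1000 mg/kg) or a nanosuspension (API:polymer 4:1), with stock diluted in vehicle on the day of dosing (100, 250 or 500 mg/kg). Blood was sampled at time points from 0.5 to 24 h.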

[14] = Ratio of Cmax in Sprague-Dawley rat at 250 mg/kg, po administered via gavage after 24 hrs using HPMC formulation by LC-MS/MS analysis to EC70 for ex vivo receptor occupancy at GluN2B in po dosed Sprague-Dawley rat assessed as 3-[3H] 1-(azetidin-1-yl)-2-[6-(4-fluoro-3-methyl-phenyl)pyrrolo[3,2-b]pyridin-1-yl]-ethanone labelling; format: ADME, organism-based
[15] = Toxicity in Sprague-Dawley rat assessed as change in behavior at 500 mg/kg/day, po administered as nanosuspension measured after 2 days; format: organism-based; conditions: in vivo, 48 h, time 2 day
Procedure, shortened: (§4)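 Repeated daily oral dosing of a nanosuspension to rats for 14 days, with 500 mg/kg/day as the high dose. Clinical observations were recorded, and animals were moved to individual caging on Day 6.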

[16] = Toxicity in Sprague-Dawley rat up to 500 mg/kg/day, po administered as nanosuspension measured for 14 days; format: organism-based; conditions: in vivo, 336 h, time 14 day; procedure, shortened: as §4
[17] = Solubility of compound in simulated gastric fluid at pH 1.2 measured after 3 days; format: physicochemical; conditions: time 3 day
Procedure, shortened: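 Solubility in aqueous buffer at pH 2 and pH 7, and in simulated gastric and intestinal fluids.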

Cytochrome P450 3A4, sequence (P08684 whole entry): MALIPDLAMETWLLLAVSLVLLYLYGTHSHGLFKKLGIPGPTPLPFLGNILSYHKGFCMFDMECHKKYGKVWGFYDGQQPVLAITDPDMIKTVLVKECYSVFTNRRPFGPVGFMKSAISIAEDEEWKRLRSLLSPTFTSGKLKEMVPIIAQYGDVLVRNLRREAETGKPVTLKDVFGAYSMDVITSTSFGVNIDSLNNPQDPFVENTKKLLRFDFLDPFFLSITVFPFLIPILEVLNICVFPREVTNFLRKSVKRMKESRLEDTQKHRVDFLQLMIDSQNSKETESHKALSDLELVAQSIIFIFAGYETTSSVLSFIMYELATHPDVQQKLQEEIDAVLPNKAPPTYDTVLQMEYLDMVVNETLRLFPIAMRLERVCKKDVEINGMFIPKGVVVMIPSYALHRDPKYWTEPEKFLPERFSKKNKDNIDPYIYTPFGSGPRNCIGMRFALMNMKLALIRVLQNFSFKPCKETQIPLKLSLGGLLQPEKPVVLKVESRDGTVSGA

- pIC50 [1]: 7.51
- pIC50 [2]: < 5.00
- Vdss [3]: 1.9 L/kg
- Tmax [4]: 1.3 h
- Cmax [5]: 765 ng/g
- concentration at 5 min [6]: 19.3 ng/mL
- concentration at 0.5 h [7]: 13.8 ng/mL
- concentration at 1 h [8]: 11.9 ng/mL
- microsomal CLint at 1 µM [9]: 26.3 µL/min/mg
- pIC50 (Cytochrome P450 2C8): < 4.30
- TDI (Cytochrome P450 3A4): Not Active
- Tmax [10]: 1.3 h
- bioavailability [11]: 41%
- Tmax [12]: 2.7 h
- AUC(0-t) [13]: 22500 ng·h/mL
- Ratio [14]: 8
- solubility at 72 h [17]: 4.4 µM (≈ 1.74 µg/mL)
SMILES: Cn1c(=O)n(CC(=O)N2CCC2)c2cc(-c3ccc(C(F)(F)F)s3)cnc21
- Activity [15]: Toxic
- Activity [16]: Non-Toxic
